Bioassay records (PubChem)
SR-BI DiI inh: mouse SR-BI HDL lipid transfer inhibition; Q61009; 0.96% of 320,000 active; ldlA[mSR-BI] CHO cells, DiI-HDL uptake fluorescence, 3 h; inhibition, % at 12.5 µM;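 active = mean replicate inhibition of at least 70% and a set share of replicates each scoring 70 or more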;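 note: 0% = median of neutral control wells and 100% = median of positive control wells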
PvdQ inh: blocks Pseudomonas aeruginosa PvdQ acylase activity; purified PvdQ acylase, fluorescence plate reader; inhibition, % at 10 µM; 0.063% of 340,000 active; AID 488965; in the data active = inhibition above about 30%, passing the limit was not always enough;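 note: 0% = vehicle neutral wells and 100% = reference inhibitor wells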
S100A4 inh HTS: inhibitors of human S100A4 binding to myosin IIA peptide. AID 652163. P26447. inhibition, % at 10.7 µM. 0.14% of 360,000 active. S100A4/TAMRA-MyoIIA peptide fluorescence polarization;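 active = mean inhibition of at least 70% across replicates, with every replicate also reaching that level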
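incubation = readout 5 min after mixing, signal stable up to 60 min | system = S100A4 monomer protein | buffer or medium = HEPES pH 7.2 with CaCl2, KCl, NaCl, DTT, Triton | benchmarks = neutral control DMSO, positive control TFP | also added = fluorescent myosin IIA peptide, 5 nM | compound dosing = one concentration per compound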
RAD54 branch: RAD54 (human) branch migration inhibition; RAD54 Holliday junction branch migration, FAM/BHQ fluorescence; inhibition, % at 10.4 µM; 0.14% of 360,000 active; AID 602329;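 active = mean normalized replicate activity at least 40 and at least half of replicates scoring 40 or more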;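 note: 0% = median of neutral control wells and 100% = median of positive control wells; inhibitors cause a drop in the FAM fluorescence signal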
dFosB activator: mouse delta FosB homodimer activation | purified delta FosB, TAMRA-CDK5 oligo fluorescence polarization; percent of positive-control signal above neutral wells | activation, % at 25 µM | 0.99% of 340,000 active;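 active = mean activation above about 17%, with every replicate also reaching it, limit read from the data, passing the limit was not always enough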
SR-BI uptake up: activators of SR-BI mediated HDL lipid uptake | activation, % at 12.5 µM | CHO ldlA[mSR-BI] cells, DiI-HDL uptake fluorescence, 3 h; 100 = double the neutral-control signal | AID 504775 | 0.096% of 320,000 active;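 active = mean replicate activation of at least 60% and every replicate at or above 60%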;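 note: 0% = median plate neutral-control signal and 100% = twice that signal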
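System: CHO ldlA[mSR-BI] cells / Medium: HEPES-buffered (25 mM, pH 7.4) F12 plus 0.5% BSA / Probe or stimulus: labelled HDL, 10 µg/mL / Doses: single compound concentration, delivered by pin transfer / Schedule: 3 h, 37 °C / Measured by: DiI fluorescence, bottom read / Measure: cell-associated DiI fluorescence as measure of HDL uptake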
Active calls of the source: *; ? = inconclusive; . = no result given. A selection: hits, their analogues and other compounds. The true share with any hit is near 1.6%.

SMILES	SR-BI DiI inh	PvdQ inh	S100A4 inh HTS	RAD54 branch	dFosB activator	SR-BI uptake up
Oc1c(N=Nc2ccc(F)cc2)ccc2ccccc12	22	-8	-2	4	15	-22
C=CC[n+]1ccc(/C=C2\C=Cc3cc(C)ccc3N2CC)c2ccccc21	92*	2	.	?	10	-92
N#CC(c1ccc(Cl)cc1)c1ccc(Cl)nn1 (centres undefined)	20	80*	.	0	-5	-20
O=C(N/N=C/c1cccnc1)c1ccc(NC(=O)c2cccc(Cl)c2)cc1	52	-2	-3	2	46*	-52
CCOc1ccc(C(=O)n2cc(C(=O)OC)c3ccccc32)cc1OCC	81*	-9	0	3	-5	-81
CCC(=O)N[C@H]1C=C[C@H](CC(=O)NCC2CCCCC2)O[C@H]1CO	.	.	-1	1	.	.
C/C=C/c1cnc2c(c1)C(=O)N([C@@H](C)CO)C[C@@H](C)[C@@H](CN(C)C(=O)Nc1ccc(F)cc1)O2	.	.	19	3	.	.
CCOC(=O)CC(C#N)c1cn(C)c2ccccc12 (centres undefined)	28	38*	.	4	-5	-28
COc1ccccc1NC(=O)Cn1cnc2sc(C(=O)Nc3cc(OC)c(OC)c(OC)c3)c(C)c2c1=O	54	-10	-3	7	9	-54
Clc1ccc2nc3c4ccccc4cnn3c2c1	-10	33*	2	.	-47	10
COC(=O)N/N=C/c1cc(Cl)cc(Cl)c1OCc1ccc(F)cc1	84*	0	.	4	-3	-84
Cc1ccc(-c2nnc(-n3ncc(C#N)c3N)c3ccccc23)cc1C	78*	1	-5	.	-9	-78
Cc1sc2ncnc(N3CCC(C(=O)NNC(=O)COc4ccc(Br)cc4)CC3)c2c1C	81*	-6	0	9	-13	-81
COc1cc(C(=O)Nc2ccc(N(C)C)cc2)c([N+](=O)[O-])cc1OC	17	-8	-17	-7	9	-17
O=C(C[C@@H]1C=C[C@H](NC(=O)C2CCC2)[C@H](CO)O1)NCCCN1CCOCC1	.	.	10	-1	.	.
CCOc1cc(C(=O)Nc2ccccc2N2CCOCC2)ccc1OCC(=O)N1CCCCC1	46	-11	1	.	-7	-46
O=C(C1CCOCC1)N1CC(=O)N2[C@H](CO)[C@H](c3ccc(C#CC4CCCC4)cc3)[C@H]2C1	.	.	-18	.	.	.
CCCNC(=O)[C@@H]1[C@@H](CO)[C@@H]2Cn3c(cccc3=O)[C@@H]2N1Cc1ccccc1Cl	.	.	-1	2	.	.
CCN(CC)CCN(C(=O)CCS(=O)(=O)c1ccccc1)c1nc2cc(OC)c(OC)cc2s1	-24	-12	-5	14	-5	24
CO[C@H]1CN(C)C(=O)c2cc(NC(C)=O)ccc2OC[C@@H](C)N(Cc2cccnc2)C[C@@H]1C	.	.	.	-3	.	.
COc1ccc(CCNC(=S)N2CCC(C(=O)c3ccc(F)cc3)CC2)cc1OC	80*	0	-1	-5	-10	-80
Cc1nn(-c2ccc(N3CCCCC3)nn2)c(C)c1CCC(=O)Nc1ccc(F)cc1	49	-5	65	1	-15	-49
C[C@@H]1CN([C@H](C)CO)S(=O)(=O)c2ccc(-c3cccnc3)cc2O[C@@H]1CN(C)C(=O)C1CCC1	.	.	1	-10	.	.
O=C(c1ccco1)N1CCN(C(=O)c2ccco2)CC1	.	.	1	.	.	.
CC(=O)Nc1ccc(NC(=O)c2cc(-n3cnnc3)ccc2Cl)cc1	16	-8	4	-4	-7	-16
COc1ccc(NC(=O)CNC(=O)Cn2c(C)cc3ccccc3c2=O)cc1OC	1	-9	8	.	10	-1
Cc1ccc(NC(=O)c2cccc(C(F)(F)F)c2)cc1NC(=O)c1[nH]cnc1C(N)=O	37	-6	17	-5	9	-37
O=C1c2ccccc2C(=O)N1CCN1CCCCC1	-13	-6	.	.	-1	13
COc1ccc(/C=N/NC(=O)COc2cccc3cccnc23)cc1OC	-3	-2	-3	.	31*	3
